Assay results taken from ChEMBL document CHEMBL1145966, “Orally active analogues of the dopaminergic prodrug 6-(N,N-di-n-propylamino)-3,4,5,6,7,8-hexahydro-2H-naphthalen-1-one: synthesis and pharmacological activity” (J Med Chem, 2003).

Experiments:
D(1A) dopamine receptor = D(1A) dopamine receptor (Bos taurus, UniProt Q95136); assay: Binding affinity of compound for Dopamine receptor D1 using [3H]-SCH- 23390
Procedure, shortened: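 Rat striatal membranes; inhibition of 0.20 nM [3H]SCH23390 binding at D1 sites, following Hyttel et al. Ki in nM, n = 3, SEM < 10%.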

D(2) dopamine receptor = D(2) dopamine receptor (Bos taurus, UniProt P20288); assay: Binding affinity of compound for Dopamine receptor D2 using [3H]N-0437
D(2) dopamine receptor, sequence (P20288 whole entry): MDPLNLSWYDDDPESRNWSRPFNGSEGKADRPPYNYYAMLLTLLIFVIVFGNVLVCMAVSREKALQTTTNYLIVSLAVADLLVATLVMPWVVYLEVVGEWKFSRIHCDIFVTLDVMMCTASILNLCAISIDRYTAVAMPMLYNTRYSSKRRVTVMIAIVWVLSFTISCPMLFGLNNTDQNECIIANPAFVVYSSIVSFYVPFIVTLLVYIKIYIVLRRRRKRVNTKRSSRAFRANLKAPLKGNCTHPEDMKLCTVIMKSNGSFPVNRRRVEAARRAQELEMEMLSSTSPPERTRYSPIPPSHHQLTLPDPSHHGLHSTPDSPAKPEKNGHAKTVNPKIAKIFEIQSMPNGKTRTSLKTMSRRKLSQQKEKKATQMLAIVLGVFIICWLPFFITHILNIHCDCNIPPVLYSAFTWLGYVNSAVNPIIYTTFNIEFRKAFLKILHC

Rattus norvegicus [1] = assay: Total full contralateral turn in rat was observed at a dose of 0.3 mg kg-1 administered perorally; format: functional; conditions: route oral
Rattus norvegicus [2] = assay: Total full contralateral turn in rat was observed at a dose of 1.0 mg kg-1 administered perorally; format: functional; conditions: route oral
Rattus norvegicus [3] = assay: Total full contralateral turn in rat was observed at a dose of 0.1 mg kg-1 administered perorally; format: functional; conditions: route oral

D(1A) dopamine receptor, sequence (Q95136 whole entry): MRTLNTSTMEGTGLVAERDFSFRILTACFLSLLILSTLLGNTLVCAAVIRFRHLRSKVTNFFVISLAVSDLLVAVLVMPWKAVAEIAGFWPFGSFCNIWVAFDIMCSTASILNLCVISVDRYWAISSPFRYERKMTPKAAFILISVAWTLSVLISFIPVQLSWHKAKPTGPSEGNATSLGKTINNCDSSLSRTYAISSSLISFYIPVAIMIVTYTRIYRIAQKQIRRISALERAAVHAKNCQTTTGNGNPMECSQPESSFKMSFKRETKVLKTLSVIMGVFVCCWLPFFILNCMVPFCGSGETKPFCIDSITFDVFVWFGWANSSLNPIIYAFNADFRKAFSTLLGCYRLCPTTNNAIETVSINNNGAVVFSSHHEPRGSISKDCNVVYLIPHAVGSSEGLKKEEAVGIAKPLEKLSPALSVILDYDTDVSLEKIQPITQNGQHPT

CCCN(CCC)[C@@H]1Cc2cccc(O)c2C[C@H]1C
Ki (D(1A) dopamine receptor): 1.1 nM | Ki (D(2) dopamine receptor): 3 nM

CCCN(CCC)C1CCC2=C(C1)CC(C)(C)CC2=O (racemic)
Total turns (Rattus norvegicus [1]): 23 | Total turns (Rattus norvegicus [2]): 204

CCCN(CC)C1CCC2=C(CCCC2=O)C1 (racemic)
Total turns (Rattus norvegicus [3]): 4840 | Total turns (Rattus norvegicus [1]): 8901

CCCN(CCc1cccs1)[C@H]1CCc2c(ccc(O)c2O)C1 (racemic)
Ki (D(1A) dopamine receptor): 110 nM | Ki (D(2) dopamine receptor): 6 nM

CCCN(CCc1cccs1)C1CCC2=C(CCCC2=O)C1 (racemic)
Total turns (Rattus norvegicus [3]): 262 | Total turns (Rattus norvegicus [2]): 503

C#CCN(C)C1CCC2=C(CCCC2=O)C1 (racemic)
Total turns (Rattus norvegicus [3]): 713 | Total turns (Rattus norvegicus [1]): 513

CCCN(C)C1CCC2=C(CCCC2=O)C1 (racemic)
Total turns (Rattus norvegicus [3]): 2928 | Total turns (Rattus norvegicus [1]): 5740

CCCN(CCCF)C1CCC2=C(CCCC2=O)C1 (racemic)
Total turns (Rattus norvegicus [1]): 5194 | Total turns (Rattus norvegicus [2]): 7540

CCCN(CCC)[C@H]1CCC2=C(CCCC2=O)C1 (racemic)
Total turns (Rattus norvegicus [3]): 2312 | Total turns (Rattus norvegicus [1]): 5354 | Total turns (Rattus norvegicus [2]): 8787

CCCN(CCc1cccs1)[C@H]1CCc2c(O)cccc2C1 (racemic) [ROTIGOTINE]
Ki (D(1A) dopamine receptor): 500 nM | Ki (D(2) dopamine receptor): 15 nM
